Experimental data published in paper PMC5393272 (Nature chemical biology, 2016).

What was measured:
[1] = test system: N-linked glycosylation in D54-ERLucT cells; experiment: D54-ERLucT cell based luciferase assay for inhibition of N-linked glycosylation; details: intact D54 ER-LucT cells in culture; maximum activation using 20 μM NGI-1; n=4
[2] = test system: luciferase N-linked glycosylation in D54 ER-LucT cells; experiment: Western blot of luciferase N-linked glycosylation in NGI-1 treated cell cultures; type: cell-based; details: doses 25 times the estimated IC50; unlike tunicamycin
[3] = test system: LLO synthesis in CHO cells; experiment: FACE analysis of LLOs in wild type CHO cells; type: cell-based; details: for effect on LLO synthesis: FACE
In short: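 Wild-type CHO cells were treated with test compound or tunicamycin. Lipid-linked oligosaccharides were analysed by fluorophore-assisted carbohydrate electrophoresis, with mature Glc3Man9 LLO as the size marker; n = 3.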

[4] = test system: OST; type: biochemical; details: NGI-1 5 μM; streptolysin-O permeabilized CHO cells; QYT or NYT peptide
In short: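 CHO cells permeabilized with streptolysin-O, incubated with test compound and either control tripeptide Ac-Gln-Tyr-Thr-CONH2 or glycosylation acceptor Ac-Asn-Tyr-Thr-CONH2. Free glycans and cleaved N-linked glycans resolved by fluorophore-assisted carbohydrate electrophoresis; n=2 for each product.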

[5] = test system: OST; experiment: Cell free pSAP glycosylation with canine pancreas microsomes; type: biochemical; details: in vitro translation of pSAP mRNA, 60 min
[6] = molecular target: STT3B (Homo sapiens, UniProt Q8TCJ2); experiment: 35S metabolic labeling of SHBG glycosylation; type: cell-based
In short: (§1)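 HeLa cells transfected with pSAP or SHBG vectors, given 10 μM test compound and metabolically labelled with 35S. Glycoforms were scored and reported as the average number of glycans per sample, with endoglycosidase H-treated controls. Runs were compared with siRNA knockdown of STT3A or STT3B against non-coding siRNA. Dose-response was run on pSAP and SHBG expressed in HEK293 cells.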

[7] = molecular target: STT3A (Homo sapiens, UniProt P46977); experiment: 35S metabolic labeling of pSAP glycosylation; type: cell-based
Sequence of STT3A (P46977 whole entry): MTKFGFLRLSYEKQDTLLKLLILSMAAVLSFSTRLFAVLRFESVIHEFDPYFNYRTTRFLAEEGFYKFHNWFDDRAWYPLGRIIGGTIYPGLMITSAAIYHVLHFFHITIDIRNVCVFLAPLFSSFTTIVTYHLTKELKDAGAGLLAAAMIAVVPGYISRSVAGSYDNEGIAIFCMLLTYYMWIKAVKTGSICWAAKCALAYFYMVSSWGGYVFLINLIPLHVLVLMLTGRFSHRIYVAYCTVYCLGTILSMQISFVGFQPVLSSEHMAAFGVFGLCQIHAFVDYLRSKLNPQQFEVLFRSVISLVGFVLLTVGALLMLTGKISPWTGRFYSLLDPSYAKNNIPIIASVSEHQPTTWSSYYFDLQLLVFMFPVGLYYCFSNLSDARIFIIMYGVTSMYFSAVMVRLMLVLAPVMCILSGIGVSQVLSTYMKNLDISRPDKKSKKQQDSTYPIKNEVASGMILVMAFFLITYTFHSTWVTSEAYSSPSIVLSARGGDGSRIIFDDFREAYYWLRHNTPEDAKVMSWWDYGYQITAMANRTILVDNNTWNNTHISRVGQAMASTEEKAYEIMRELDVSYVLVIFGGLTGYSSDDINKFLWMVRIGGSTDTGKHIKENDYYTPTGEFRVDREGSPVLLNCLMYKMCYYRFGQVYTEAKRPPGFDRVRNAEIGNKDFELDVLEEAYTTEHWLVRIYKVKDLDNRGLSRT
In short: as §1

[8] = test system: EGFR; experiment: Western blot of EGFR N-linked glycosylation in lung adenocarcinoma cells; type: cell-based; details: 10μM NGI-1, 24h; residual glycosylation remains
[9] = test system: EGFR; experiment: EGFR localization by surface biotinylation and confocal microscopy; type: cell-based; details: H3255 cells, 10 μM NGI-1, 24 h; identical in HCC-827
[10] = test system: Integrin B1 (ITB1); experiment: ITB1 glycosylation and localization; type: cell-based; details: 10μM NGI-1, 48 h; hypo-glycosylated ITB1 still at the cell surface
In short: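 H3255 cells were treated with 10 μM test compound for 48 h. Surface biotinylation: on ice, cells were labelled with 0.5 mg/ml Sulfo-NHS-SS-biotin in PBS for 60 min at 4°C, quenched with 100 mM glycine, lysed, and pulled down on streptavidin-agarose overnight at 4°C. Bound (surface) and unbound (intracellular) fractions were blotted on 7.5% SDS-PAGE. Confocal imaging used anti-β1-integrin at 1:500.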

[11] = test system: KD mutant EGFR; experiment: EGFR phosphorylation western blot in PC9 cells; type: cell-based; details: 10μM NGI-1, 1 day
In short: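 PC9 cells (with A549 for comparison) were treated with 10 μM test compound for 24 h. Lysates were western blotted for EGFR phospho-Y1173, and glycoform gel-mobility shifts were noted.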

[12] = test system: PC9 cells; experiment: MTT proliferation assay, PC9; type: cell-based
In short: (§2)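 NSCLC cells (2×10^3 per well, triplicate wells) were grown in 10% serum medium with 10 μM test compound or 1 μM tunicamycin; medium and inhibitor were renewed every 48 h. MTT was added 4 h before reading absorbance at 570 nm on days 0, 3 and 5. Mean ± s.d., n = 3; two-tailed t-tests.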

[13] = test system: A549 cell line; experiment: MTT proliferation assay, A549; type: cell-based
In short: as §2

[14] = test system: H3225; experiment: Proliferation assay, H3225; type: cell-based; details: H3225 (EGFR KD mutation), NGI-1
[15] = test system: HCC-827; experiment: Proliferation assay, HCC-827; type: cell-based; details: HCC-827 (EGFR KD mutation), NGI-1
[16] = test system: H1581 cell line; experiment: MTT proliferation assay, H1581; type: cell-based; details: H1581 (FGFR1-dependent), 10μM NGI-1, 5 d
In short: as §2

[17] = test system: H2444 cells; experiment: MTT proliferation assay, H2444; type: cell-based; details: H2444 (FGFR amplified, not FGFR1-dependent), 10μM NGI-1, 5 d
In short: as §2

[18] = test system: FGFR1; experiment: FGFR phosphorylation western blot in H1581 and H2444; type: cell-based; details: H1581 and H2444 NSCLC cell lines, NGI-1
In short: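 H1581 and H2444 NSCLC cells were treated with test compound. Lysates were western blotted with anti-phospho-FGFR (Tyr653/654) at 1:3,000, and gel mobility was assessed.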

[19] = test system: PC9 cells; experiment: Apoptosis assessment, PC9; type: cell-based
[20] = test system: A549 cells; experiment: Apoptosis assessment, A549; type: cell-based
[21] = test system: GRP78/BiP; experiment: ER stress response, GRP78/BiP protein expression; type: cell-based; details: PC9 and A549 cell lines, NGI-1
[22] = test system: PC9 cells; experiment: Cell cycle distribution by flow cytometry, PC9; type: cell-based; details: PC9, NGI-1 24 h; control 65%; p<.01
In short: (§3)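 Cells were treated with test compound (24 h stated for PC9 and A549). 1 × 10^6 cells were washed in ice-cold PBS, fixed overnight in ice-cold 70% ethanol at −20°C, then stained in Guava Cell Cycle Reagent for 30 min at room temperature. Analysis was on an LSRII cytometer, gating normal FSC/SSC and excluding doublets by FSC-A vs FSC-H. About 30,000 cells per run; mean of 3 independent assays; two-tailed t-tests.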

[23] = test system: H3225; experiment: Cell cycle distribution by flow cytometry, H3225; type: cell-based; details: H3225, NGI-1 24 h; control 55%; p<.05
In short: as §3

[24] = test system: HCC-827 cells; experiment: Cell cycle distribution by flow cytometry, HCC-827; type: cell-based; details: HCC-827, NGI-1 24 h; control 50%; p<.01
In short: as §3

[25] = test system: A549 cells; experiment: Cell cycle distribution by flow cytometry, A549; type: cell-based; details: A549, NGI-1 24 h
In short: as §3

[26] = test system: H1581 cells; experiment: Cell cycle distribution by flow cytometry, H1581; type: cell-based; details: H1581, NGI-1; control 55%; p<.05
In short: as §3

[27] = test system: H2444 cells; experiment: Cell cycle distribution by flow cytometry, H2444; type: cell-based; details: H2444, NGI-1
In short: as §3

[28] = test system: cyclin D1; experiment: Cyclin D1 mRNA and protein, A549; type: cell-based, human; details: A549, NGI-1
In short: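 Cyclin D1 mRNA: A549 and PC9 cells were treated with test compound, total RNA purified and reverse transcribed, and qPCR run with SYBR Green normalised to GAPDH. Cycling was 95°C 10 min, then 40 cycles of 95°C 30 s, 55°C 15 s, 72°C 30 s. Triplicate PCRs; n = 4; two-tailed t-tests. Protein was assessed by western blot, n = 3.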

[29] = test system: p21; experiment: p21 protein western blot, PC9; type: cell-based; details: PC9, NGI-1
[30] = test system: PC9 cells; experiment: Senescence assessment; type: cell-based; details: PC9, NGI-1 for 5 days; emission 575 nm; p<.05
In short: (§4)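 PC9 and A549 cells, untreated or given 10 μM test compound, were fixed in 70% ethanol and stained with DAPI for 30 min. Flow cytometry used 532 nm and 405 nm lasers; autofluorescence emission at 575 nm was read after DAPI gating; n = 4.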

[31] = test system: A549 cells; experiment: Senescence assessment, A549; type: cell-based; details: A549, NGI-1 for 5 days
In short: as §4

[32] = HeLa cells, 10 μM, NGI-1 omitted during pulse labeling interval (20 minutes)

For Cc1cnc(NC(=O)c2cc(S(=O)(=O)N(C)C)ccc2N2CCCC2)s1 [NGI-1], which “AC50 (equivalent to IC50), luciferase activity” value [1] is on record?
The value was 1.1 µM.

And the “extent of N-linked glycosylation inhibition” value [2]?
Its value is “did not completely abolish all N-linked glycosylation”.

And the “effect on LLO synthesis” value [3]?
Its value is “did not impair LLO synthesis”.

And the “increase of Glc3Man9GlcNAc2 LLO” value ([3]; p <.01)?
Its value is 31%.

And the “production of OST products (free glycans and N-glycans)” value [4]?
The value was “substantially reduce the production of both OST products”.

And the “inhibition of pSAP N-linked glycosylation” value [5]?
The value was “dose dependent inhibition”.

What about the “reversibility of inhibition of site occupancy (STT3B specific sites)” value [6, 32] of the same compound?
Its value is “reversible”.

And the “LLO transfer to STT3B dependent sites (SHBG)” value ([6]; dose response, HEK293 cells)?
The value was “completely blocks”.

And the “reversibility of inhibition of site occupancy (STT3A specific sites)” value [7, 32]?
Its value is “reversible”.

What about the “glycosylation of STT3A dependent sites (pSAP)” value ([7]; dose response, HEK293 cells) of the same compound?
Its value is “less potent and incompletely blocks”.

What about the “EGFR N-linked glycosylation (molecular weight on SDS-PAGE)” value [8] of the same compound?
Its value is “blocked EGFR N-linked glycosylation”.

And the “EGFR trafficking / cellular localization” value [9]?
Its value is “blocks EGFR trafficking to the cell surface”.

What about the ITB1 glycosylation [10] of the same compound?
Its ITB1 glycosylation is “significantly reduced ITB1 glycosylation”.

What about the “phosphorylation of KD mutant EGFR (Y1173)” value [11] of the same compound?
The value was “blocked phosphorylation”.

What about the “reduction of cell proliferation” value ([12]; PC9, 10μM NGI-1, after 3 days, MTT, p <.001) of the same compound?
Its value is “more than 90%”.

What about the effect on proliferation ([13]; A549 (KRAS G12S), 10μM NGI-1, MTT over 5 days) of the same compound?
The effect on proliferation was “continued to proliferate”.

And the effect on proliferation [14]?
Its effect on proliferation is “sensitive”.

And the effect on proliferation [15]?
The effect on proliferation was “sensitive”.

What about the effect on proliferation [16] of the same compound?
The effect on proliferation was “blocked proliferation”.

What about the effect on proliferation [17] of the same compound?
The effect on proliferation was “NGI-1 insensitive”.

What about the “FGFR1 phosphorylation (Y653/654)” value [18] of the same compound?
The value was “blocked FGFR1 phosphorylation”.

What about the induction of apoptosis ([19]; PC9, NGI-1 for 2 or 5 days) of the same compound?
Its induction of apoptosis is “did not induce apoptosis”.

What about the induction of apoptosis ([20]; A549, NGI-1 for 2 or 5 days) of the same compound?
Its induction of apoptosis is “did not induce apoptosis”.

What about the “ER stress response (GRP78/BiP protein expression)” value [21] of the same compound?
Its value is “induced a similar ER stress response in both cell lines”.

And the “cells in G1” value [22]?
Its value is 90%.

And the “cells in G1” value [23]?
Its value is 80%.

And the “cells in G1” value [24]?
The value was 75%.

What about the cell cycle distribution [25] of the same compound?
Its cell cycle distribution is “did not significantly change”.

And the “cells in G1” value [26]?
The value was 80%.

And the G1 arrest [27]?
Its G1 arrest is “not in H2444 cells”.

What about the “cyclin D1 mRNA and protein levels” value [28] of the same compound?
Its value is “not significantly affected”.

What about the “protein levels of p21” value [29] of the same compound?
The value was “increase within 24 h”.

What about the “increased autofluorescence by flow cytometry” value [30] of the same compound?
The value was 60.4% ± 7.5%.

What about the “hallmarks of senescence (autofluorescence, lipofuscin aggregates, morphology)” value [31] of the same compound?
Its value is “none of these changes were detected”.

What does the source list for tunicamycin [reference compound]?
effect on LLO synthesis [3]: blocked all LLO production; effect on proliferation ([12]; PC9, 1μM tunicamycin, MTT over 5 days): immediately blocks proliferation; effect on proliferation ([13]; A549, 1μM tunicamycin, MTT over 5 days): immediately blocks proliferation; induction of apoptosis ([19]; PC9, tunicamycin treatment): apoptosis was activated; induction of apoptosis ([20]; A549, tunicamycin treatment): apoptosis was activated
